Values after ≈ are worked out from the molar mass of the structure shown. Active and inactive are the calls of the source. The calls are words filed in the database; no cut-off is given here.
Tests used:
[1] = tested on: Mammalian orthoreovirus 1; experiment: Antiviral activity against Reovirus 1 3651 ATCC VR-214 infected in golden hamster BHK21 cells assessed as protection against virus-induced cytopathic effect after 3 to 4 days by MTT assay; format: functional, organism-based; settings: Mammalian orthoreovirus 1, 3651 ATCC VR-214, BHK-21
How it was run: (§1)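 Cytopathic-effect protection assay. MDBK (BVDV) or BHK (Reo-1) cells are infected in the presence of serial compound dilutions. After 3 or 4 days at 37 °C, viability is read by MTT. EC50 is the concentration giving 50% protection from virus-induced cytopathogenicity, derived by linear regression.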

[2] = tested on: Coxsackievirus B5; experiment: Antiviral activity against Coxsackievirus B5 Ohio-1 ATCC VR 29 infected in African green monkey Vero 76 cells after 3 days by plaque reduction assay; format: functional, organism-based; settings: Enterovirus B, Ohio-1 ATCC VR 29, Vero 76, 72 h
How it was run: (§2)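 Plaque reduction in Vero-76 monolayers, with cytotoxicity measured in parallel on the same plate. EC50 is the concentration reducing plaque number by 50%, derived by linear regression. CC50 is the concentration reducing viability of mock-infected Vero-76 cells by 50%, by MTT. Selectivity index is CC50/EC50.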

[3] = tested on: Human poliovirus 1 strain Sabin; experiment: Antiviral activity against Poliovirus 1 Sabin ATCC VR 1562 infected in African green monkey Vero 76 cells after 2 days by plaque reduction assay; format: functional, organism-based; settings: Enterovirus C, ATCC VR 1562, Vero 76, 48 h
[4] = tested on: Human immunodeficiency virus 1; experiment: Antiviral activity against HIV1 3B infected in human MT4 cells assessed as protection against virus-induced cytopathic effect after 3 to 4 days by MTT assay; format: functional, organism-based; settings: Human immunodeficiency virus 1, 3B
How it was run: (§3)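 MT-4 cells in exponential growth are acutely infected with HIV-1 at m.o.i. 0.01 and exposed to serial compound dilutions. Viability is read by MTT after 3–4 days at 37 °C. EC50 is the concentration giving 50% protection from virus-induced cytopathogenicity, and CC50 is taken from mock-infected MT-4 cells. Both are fitted by linear regression, and the selectivity index is CC50/EC50.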

[5] = Cytotoxicity against MDBK cells assessed as reduction in cell viability after 48 to 96 hrs by MTT assay; format: cell-based, Bos taurus; settings: cattle
How it was run: (§4)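 Cells are grown in medium with serum: MT-4 at 4×10^5 cells/ml in RPMI-1640 with 10% FBS; MDBK at 6×10^5 in MEM-E with 10% horse serum; BHK at 1×10^6 in MEM-E with 10% FBS; Vero-76 at 4×10^5 in D-MEM with 10% FBS. Serial dilutions are added at 37 °C, 5% CO2, and viability is read by MTT after 48–96 h. CC50 comes from linear regression. For MDBK, selectivity index is CC50/BVDV EC50.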

[6] = Selectivity index, ratio of CC50 for African green monkey Vero 76 cells to EC50 for Coxsackievirus B5 Ohio-1 ATCC VR-29; format: toxicity; settings: read-out: Ratio CC50/EC50; how it was run: as §2
[7] = Cytotoxicity against African green monkey Vero 76 cells assessed as reduction in cell viability after 48 to 96 hrs by MTT assay; format: cell-based; settings: chlorocebus sabaeus; how it was run: as §4
[8] = tested on: Yellow fever virus; experiment: Antiviral activity against Yellow fever virus 17D infected in golden hamster BHK21 cells assessed as protection against virus-induced cytopathic effect after 3 to 4 days by MTT assay; format: functional, organism-based; settings: BHK-21
[9] = Cytotoxicity against golden hamster BHK21 cells assessed as reduction in cell viability after 48 to 96 hrs by MTT assay; format: cell-based, Mesocricetus auratus, BHK-21; how it was run: as §4
[10] = tested on: Human orthopneumovirus; experiment: Antiviral activity against Human respiratory syncytial virus A2 ATCC VR 1540 infected in African green monkey Vero 76 cells after 5 days by plaque reduction assay; format: functional, organism-based; settings: ATCC VR 1540, Vero 76, 120 h; how it was run: as §2
[11] = tested on: Human alphaherpesvirus 1; experiment: Antiviral activity against HSV1 KOS ATCC VR 1493 infected in African green monkey Vero 76 cells after 3 days by plaque reduction assay; format: functional, organism-based; settings: Human alphaherpesvirus 1, KOS ATCC VR1493, Vero 76, 72 h; how it was run: as §2
[12] = tested on: Vaccinia virus; experiment: Antiviral activity against Vaccinia virus Lister ATCC VR 1549 infected in African green monkey Vero 76 cells after 3 days by plaque reduction assay; format: functional, organism-based; settings: Orthopoxvirus vaccinia, ATCC VR 1549, Vero 76, 72 h
[13] = Cytotoxicity against human MT4 cells assessed as reduction in cell viability after 48 to 96 hrs by MTT assay; format: cell-based; how it was run: as §4
[14] = tested on: Bovine viral diarrhea virus 1; experiment: Antiviral activity against BVDV NADL ATCC VR-534 infected in MDBK cells assessed as protection against virus-induced cytopathic effect after 3 to 4 days by MTT assay; format: functional, organism-based, Bovine viral diarrhea virus 1-NADL; settings: Bovine viral diarrhea virus isolates and strains, ATCC VR-534, MDBK; how it was run: as §1
[15] = tested on: Vesicular stomatitis Indiana virus; experiment: Antiviral activity against Vesicular stomatitis virus Indiana ATCC VR 1540 infected in African green monkey Vero 76 cells after 3 days by plaque reduction assay; format: functional, organism-based; settings: ATCC VR 1540, Vero 76, 72 h
[16] = Selectivity index, ratio of CC50 for MDBK cells to EC50 for BVDV NADL ATCC VR-534; format: toxicity; settings: cattle, read-out: Ratio CC50/EC50; how it was run: as §4
[17] = Selectivity index, ratio of CC50 for human MT4 cells to EC50 for HIV1 3B; format: toxicity; settings: read-out: Ratio CC50/EC50; how it was run: as §3
[18] = tested on: Human immunodeficiency virus 1; experiment: Antiviral activity against HIV1 3B infected in human MT4 cells assessed as inhibition of viral replication by MTT assay; format: functional, organism-based; settings: Human immunodeficiency virus 1, 3B; how it was run: as §3
[19] = tested on: Coxsackievirus B5; experiment: Antiviral activity against Coxsackievirus B5 Ohio-1 ATCC VR 29 infected in African green monkey Vero 76 cells assessed as reduction in viral titre incubated for 60 mins at 4 degC measured after 24 hrs by plaque assay; format: functional, organism-based
How it was run: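 Adsorption assay. Vero-76 cells are infected with CV-B5 (m.o.i. 0.1) with or without compound for 60 min at 4 °C. Unbound virus is removed, cells are washed twice with PBS and overlaid with MEM containing 1% methylcellulose. Plaques are counted after 24 h at 37 °C.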

[20] = tested on: Coxsackievirus B5; experiment: Antiviral activity against Coxsackievirus B5 Ohio-1 ATCC VR 29 infected in African green monkey Vero 76 cells assessed as reduction in viral infectivity at 4 to 20 uM after 1 hr by plaque assay; format: functional, organism-based
How it was run: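 Virucidal test. A CV-B5 suspension (5×10^5 PFU/ml) is incubated with 4 or 20 μM compound, or without, for 1 h at 37 °C. Residual infectivity is then measured by plaque assay on Vero-76 cells.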

[21] = tested on: Coxsackievirus B5; experiment: Antiviral activity against Coxsackievirus B5 Ohio-1 ATCC VR 29 infected in African green monkey Vero 76 cells assessed as reduction in viral titre at 1 uM preincubated for 2 hrs followed by viral infection and subsequent compound washout at 2 hrs post infection by plaque assay; format: functional, organism-based
How it was run: (§5)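 Time of addition. Confluent Vero-76 monolayers are infected with CV-B5 at m.o.i. 0.3. Compound at 1 μM is given at −2 to 0 h then removed, at 0 h then removed or kept, or at 2, 4, 6, 8 or 12 h post infection. After 3 days, monolayers are collected and titred by plaque assay, in two independent experiments each done in duplicate.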

[22] = tested on: Coxsackievirus B5; experiment: Antiviral activity against Coxsackievirus B5 Ohio-1 ATCC VR 29 infected in African green monkey Vero 76 cells assessed as reduction in viral titre at 1 uM treated simultaneously with viral infection and subsequent compound washout after 2 hrs by plaque assay; format: functional, organism-based; how it was run: as §5
[23] = tested on: Coxsackievirus B5; experiment: Antiviral activity against Coxsackievirus B5 Ohio-1 ATCC VR 29 infected in African green monkey Vero 76 cells assessed as reduction in viral yield after 72 hrs by plaque reduction assay; format: functional, organism-based
[24] = tested on: Coxsackievirus B5; experiment: Antiviral activity against Coxsackievirus B5 Ohio-1 ATCC VR 29 infected in African green monkey Vero 76 cells assessed as reduction in viral replication at 1 uM measured at 4 to 12 hrs post infection by plaque assay; format: functional, organism-based; how it was run: as §5
[25] = tested on: Coxsackievirus B5; experiment: Antiviral activity against Coxsackievirus B5 Ohio-1 ATCC VR 29 infected in African green monkey Vero 76 cells assessed as reduction in viral replication at 1 uM measured up to 2 hrs post infection by plaque assay; format: functional, organism-based; how it was run: as §5
[26] = tested on: Coxsackievirus B5; experiment: Antiviral activity against Coxsackievirus B5 Ohio-1 ATCC VR 29 infected in African green monkey Vero 76 cells assessed as reduction in viral titre at 1 uM treated simultaneously with viral infection by plaque assay; format: functional, organism-based; how it was run: as §5

SMILES | EC50 [1] | EC50 [2] | EC50 [3] | EC50 [4] | CC50 [5] | selectivity ratio [6] | CC50 [7] | EC50 [8] | CC50 [9] | EC50 [10] | EC50 [11] | EC50 [12] | CC50 [13] | EC50 [14] | EC50 [15] | also measured
CCOC(=O)c1ccc(SCc2ccc3nc(OC)c(OC)nc3c2)nc1 | > 100 µM | 0.3 µM | > 100 µM | > 100 µM | > 100 µM | > 333 | > 100 µM | > 100 µM | > 100 µM | > 100 µM | > 100 µM | > 100 µM | > 100 µM | > 100 µM | > 100 µM | 
Cc1cc(CCCOc2c(C)cc(-c3noc(C(F)(F)F)n3)cc2C)on1 [PLECONARIL] |  | 0.005 µM |  |  |  |  | > 100 µM |  |  |  |  |  |  |  |  | 
C[C@@]1(O)[C@H](O)[C@@H](CO)O[C@H]1n1cnc2c(=O)[nH]c(N)nc21 [2'-B-METHYL-GUANOSINE] | 1.9 µM |  |  |  | > 100 µM |  |  | 1.9 µM | > 100 µM |  |  |  |  | 1.1 µM |  | 
CCOC(=O)CC[C@H](NC(=O)c1ccc(SCc2ccc3nc(OC)c(OC)nc3c2)nc1)C(=O)OCC | > 85 µM | 56 µM | > 100 µM | > 19 µM | > 100 µM | > 1.7 | > 100 µM | > 85 µM | 85 µM | > 100 µM | > 100 µM | > 100 µM | 19 µM | 10 µM | > 100 µM | selectivity ratio [16]: > 10
COc1nc2ccc(CSc3ccc(Cl)c(Cl)c3)cc2nc1OC | > 80 µM | > 75 µM | > 75 µM | > 48 µM | > 100 µM |  | 75 µM | > 80 µM | 80 µM | > 75 µM | > 75 µM | > 75 µM | 48 µM | > 100 µM | > 75 µM | 
COc1nc2ccc(CSc3ccc4ccccc4c3)cc2nc1OC | > 100 µM | > 100 µM | > 100 µM | 36 µM | > 100 µM |  | > 100 µM | > 100 µM | > 100 µM | > 100 µM | > 100 µM | > 100 µM | > 100 µM | > 100 µM | > 100 µM | selectivity ratio [17]: 2.7
COc1nc2ccc(CSc3ccc(C(=O)O)cc3)cc2nc1OC | > 65 µM | 0.06 µM | > 65 µM | > 68 µM | > 100 µM | 1080 | 65 µM | > 65 µM | 65 µM | > 65 µM | > 65 µM | > 65 µM | 68 µM | > 100 µM | > 65 µM | 
COc1nc2ccc(CSc3ccccn3)cc2nc1OC | > 100 µM | > 100 µM | > 100 µM | > 28 µM | > 100 µM |  | > 100 µM | > 100 µM | > 100 µM | > 100 µM | > 100 µM | > 100 µM | 28 µM | > 100 µM | > 100 µM | 
C=CCCCOc1cnc2cc(C)c(C)cc2n1 |  |  |  |  |  |  |  |  |  |  |  |  |  |  |  | IC50 [18]: 0.22 µg/mL (≈ 0.908 µM)
CCOC(=O)CC[C@H](NC(=O)c1ccccc1SCc1ccc2nc(OC)c(OC)nc2c1)C(=O)OCC | > 100 µM | > 100 µM | > 100 µM | > 60 µM | > 100 µM |  | > 100 µM | > 100 µM | > 100 µM | > 100 µM | > 100 µM | > 100 µM | 60 µM | > 100 µM | > 100 µM | 
COc1nc2ccc(CSc3ccc(C(=O)O)cn3)cc2nc1OC | > 100 µM | 3.8 µM | > 90 µM | > 100 µM | > 100 µM | 23 | 90 µM | > 100 µM | > 100 µM | > 90 µM | > 90 µM | > 90 µM | > 100 µM | > 100 µM | > 90 µM | 
CCOC(=O)c1ccc(SCc2ccc3nc(OC)c(OC)nc3c2)cc1 | > 100 µM | 0.09 µM | > 100 µM | > 100 µM | > 100 µM | > 1110 | > 100 µM | > 100 µM | > 100 µM | > 100 µM | > 100 µM | > 100 µM | > 100 µM | > 100 µM | > 100 µM | Activity [19]: inactive; Activity [20]: inactive; Activity [21]: inactive; Activity [22]: inactive; Activity [23]: Dose-dependent effect; Activity [24]: inactive; Activity [25]: Active; Activity [26]: Active
